Assay results published in ChEMBL document CHEMBL3576832, “First Crystal Structures of Mycobacterium tuberculosis 6-Oxopurine Phosphoribosyltransferase: Complexes with GMP and Pyrophosphate and with Acyclic Nucleoside Phosphonates Whose Prodrugs Have Antituberculosis Activity” (J Med Chem, 2015).

What was measured:
[1] = tested on: Mycobacterium tuberculosis; assay: Antimycobacterial activity against Mycobacterium tuberculosis H37Rv […] assessed as inhibition of microbial growth incubated for 5 days by resazurin reduction microplate assay; format: functional; settings: 120 h
Procedure, shortened: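 H37Rv grown in 7H9 with OADC, 0.5% glycerol, 0.02% tyloxapol at 37 °C to mid-exponential phase (OD600 0.4−0.8), diluted to OD600 0.001 (~2 × 10^4 CFU/mL) in 7H9S with 0.5% DMSO; serially diluted compounds; 5 days at 37 °C, then resazurin plus Tween 80; fluorescence (ex 530/em 580 nm) read 30 h later; MIC50 from signal relative to no-inhibitor minus no-bacteria controls.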

[2] = Selectivity index, ratio of CC50 for human A549 cells to MIC50 for Mycobacterium tuberculosis H37Rv […]; format: functional
Procedure, shortened: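 Selectivity index computed as CC50 in A549 cells divided by MIC50 against H37Rv.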

[3] = Inhibition of N-terminal hexa-histidine tagged Mycobacterium tuberculosis HGPRT expressed in Escherichia coli BL-21(DE3) using PRib-PP substrate and guanine
[4] = molecular target: T1, Hypoxanthine-guanine phosphoribosyltransferase (Homo sapiens, UniProt P00492); assay: Inhibition of human HGPRT
T1 sequence (P00492 whole entry): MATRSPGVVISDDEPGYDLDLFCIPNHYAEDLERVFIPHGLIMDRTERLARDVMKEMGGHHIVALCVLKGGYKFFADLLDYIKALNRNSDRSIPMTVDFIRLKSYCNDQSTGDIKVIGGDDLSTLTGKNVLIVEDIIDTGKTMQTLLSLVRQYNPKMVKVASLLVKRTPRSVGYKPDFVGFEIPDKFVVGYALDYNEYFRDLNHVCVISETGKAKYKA

[5] = Inhibition of Mycobacterium tuberculosis HGPRT
[6] = Inhibition of Escherichia coli HGPRT
[7] = tested on: Mycobacterium tuberculosis; assay: Potency index, ratio of Ki for GMP to Ki for compound against N-terminal hexa-histidine tagged Mycobacterium tuberculosis HGPRT expressed in Escherichia coli BL-21(DE3) using PRib-PP substrate and guanine
[8] = Cytotoxicity against human A549 cells assessed as inhibition of cell proliferation incubated for 4 days by Coulter counter based assay
Procedure, shortened: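 A549 cells seeded at 7500 per well; serially diluted compounds added 24 h later; 4 days at 37 °C; cells trypsinized and counted by Coulter Counter; CC50 (50% proliferation vs untreated) obtained by extrapolation; mean ± SEM of two or three independent tests.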

[9] = Selectivity index, ratio of Ki for human HGPRT to Ki for N-terminal hexa-histidine tagged Mycobacterium tuberculosis HGPRT

SMILES | MIC50 [1] | Selectivity Index [2] | Ki [3] | Ki [4] | also measured
CCOC(=O)[C@H](Cc1ccccc1)NP(=O)(COCC(COCP(=O)(N[C@@H](Cc1ccccc1)C(=O)OCC)N[C@@H](Cc1ccccc1)C(=O)OCC)Cn1cnc2c(=O)[nH]c(N)nc21)N[C@@H](Cc1ccccc1)C(=O)OCC | 11 µM | >27 | – | – | –
O=c1[nH]cnc2c1ncn2CCN(CCOCCP(=O)(O)O)CCP(=O)(O)O | – | – | > 50 µM | – | –
O=c1[nH]cnc2c1ncn2CC(COCCP(=O)(O)O)OCCP(=O)(O)O (stereo not drawn) | – | – | > 50 µM | 4 µM | –
Nc1nc2c(ncn2[C@@H]2O[C@H](COP(=O)(O)O)[C@@H](O)[C@H]2O)c(=O)[nH]1 | – | – | – | – | Ki [5]: 20 µM; Ki [6]: 526 µM
CCOC(=O)[C@H](Cc1ccccc1)NP(=O)(CCOCC(Cn1cnc2c(=O)[nH]c(N)nc21)OCCP(=O)(N[C@@H](Cc1ccccc1)C(=O)OCC)N[C@@H](Cc1ccccc1)C(=O)OCC)N[C@@H](Cc1ccccc1)C(=O)OCC (stereo partly drawn) | 9 µM | >11 | – | – | –
Nc1nc2c(ncn2CCN(CCN(CCO)CCP(=O)(O)O)CCP(=O)(O)O)c(=O)[nH]1 | – | – | 1.6 µM | 0.03 µM | –
O=c1[nH]cnc2c1ncn2CCN(CCN(CCO)CCP(=O)(O)O)CCP(=O)(O)O | – | – | 22.5 µM | 0.5 µM | –
Nc1nc2c(ncn2CC(COCCP(=O)(O)O)OCCP(=O)(O)O)c(=O)[nH]1 (stereo not drawn) | – | – | 0.69 µM | – | Ratio Ki [7]: 28
CCOC(=O)[C@H](Cc1ccccc1)NP(=O)(CCN(CCN(CCP(=O)(N[C@@H](Cc1ccccc1)C(=O)OCC)N[C@@H](Cc1ccccc1)C(=O)OCC)CCP(=O)(N[C@@H](Cc1ccccc1)C(=O)OCC)N[C@@H](Cc1ccccc1)C(=O)OCC)CCn1cnc2c(=O)[nH]c(N)nc21)N[C@@H](Cc1ccccc1)C(=O)OCC | 4.5 µM | >67 | – | – | CC50 at 96 h [8]: > 300 µM
CCOC(=O)[C@H](Cc1ccccc1)NP(=O)(CCN(CCO)CCN(CCn1cnc2c(=O)[nH]cnc21)CCP(=O)(N[C@@H](Cc1ccccc1)C(=O)OCC)N[C@@H](Cc1ccccc1)C(=O)OCC)N[C@@H](Cc1ccccc1)C(=O)OCC | 8 µM | >19.5 | – | – | CC50 at 96 h [8]: 156 µM
CCOC(=O)[C@H](Cc1ccccc1)NP(=O)(CCN(CCN(CCP(=O)(N[C@@H](Cc1ccccc1)C(=O)OCC)N[C@@H](Cc1ccccc1)C(=O)OCC)CCP(=O)(N[C@@H](Cc1ccccc1)C(=O)OCC)N[C@@H](Cc1ccccc1)C(=O)OCC)CCn1cnc2c(=O)[nH]cnc21)N[C@@H](Cc1ccccc1)C(=O)OCC | 4.5 µM | >6 | – | – | CC50 at 96 h [8]: 28 µM
Nc1nc2c(ncn2CC(COCP(=O)(O)O)COCP(=O)(O)O)c(=O)[nH]1 | – | – | 0.77 µM | – | Ratio Ki [7]: 28
O=c1[nH]cnc2c1ncn2CC(COCP(=O)(O)O)COCP(=O)(O)O | – | – | 7.7 µM | – | –
O=c1[nH]cnc2c1ncn2CCOCCP(=O)(O)O | – | – | 18 µM | – | –
Nc1nc2c(ncn2CCN(CCN(CCCO)CCP(=O)(O)O)CCP(=O)(O)O)c(=O)[nH]1 | – | – | 15.9 µM | 0.04 µM | Ratio Ki [9]: 400
Nc1nc2c(ncn2CCOCCP(=O)(O)O)c(=O)[nH]1 | – | – | 1.76 µM | – | –
CCOC(=O)[C@H](Cc1ccccc1)NP(=O)(CCN(CCO)CCN(CCn1cnc2c(=O)[nH]c(N)nc21)CCP(=O)(N[C@@H](Cc1ccccc1)C(=O)OCC)N[C@@H](Cc1ccccc1)C(=O)OCC)N[C@@H](Cc1ccccc1)C(=O)OCC | 4.5 µM | >43 | – | – | CC50 at 96 h [8]: 193 µM
O=c1[nH]cnc2c1ncn2CCN(CCN(CCP(=O)(O)O)CCP(=O)(O)O)CCP(=O)(O)O | – | – | 1.13 µM | 0.01 µM | –
O=c1[nH]cnc2c1ncn2CCN(CCN(CCCO)CCP(=O)(O)O)CCP(=O)(O)O | – | – | 22.7 µM | 1.64 µM | Ratio Ki [9]: 14
CCOC(=O)[C@H](Cc1ccccc1)NP(=O)(CCOCC(Cn1cnc2c(=O)[nH]cnc21)OCCP(=O)(N[C@@H](Cc1ccccc1)C(=O)OCC)N[C@@H](Cc1ccccc1)C(=O)OCC)N[C@@H](Cc1ccccc1)C(=O)OCC (stereo partly drawn) | 15 µM | >6 | – | – | CC50 at 96 h [8]: 90 µM
Nc1nc2c(ncn2CCN(CCN(CCP(=O)(O)O)CCP(=O)(O)O)CCP(=O)(O)O)c(=O)[nH]1 | – | – | 1.6 µM | 0.03 µM | –
Nc1nc2c(ncn2CCN(CCOCCP(=O)(O)O)CCP(=O)(O)O)c(=O)[nH]1 | – | – | 1.4 µM | – | –
CCOC(=O)[C@H](Cc1ccccc1)NP(=O)(COCC(COCP(=O)(N[C@@H](Cc1ccccc1)C(=O)OCC)N[C@@H](Cc1ccccc1)C(=O)OCC)Cn1cnc2c(=O)[nH]cnc21)N[C@@H](Cc1ccccc1)C(=O)OCC | 7.5 µM | >13 | – | – | –
